ADAM17 inh: ADAM17 inhibition, QFRET primary screen; inhibition, % at 6.95 µM; hit rate 0.83% among 370,000; recombinant ADAM17, EDANS/DABCYL FRET peptide cleavage; AID 720648;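 active = inhibition above the mean of compounds lying between control limits plus 3 SD, set per campaign, cut at about 8.5% in these data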;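 note: 0% = DMSO-only wells as the low control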
Target sequence (P78536 215-824 limits assumed): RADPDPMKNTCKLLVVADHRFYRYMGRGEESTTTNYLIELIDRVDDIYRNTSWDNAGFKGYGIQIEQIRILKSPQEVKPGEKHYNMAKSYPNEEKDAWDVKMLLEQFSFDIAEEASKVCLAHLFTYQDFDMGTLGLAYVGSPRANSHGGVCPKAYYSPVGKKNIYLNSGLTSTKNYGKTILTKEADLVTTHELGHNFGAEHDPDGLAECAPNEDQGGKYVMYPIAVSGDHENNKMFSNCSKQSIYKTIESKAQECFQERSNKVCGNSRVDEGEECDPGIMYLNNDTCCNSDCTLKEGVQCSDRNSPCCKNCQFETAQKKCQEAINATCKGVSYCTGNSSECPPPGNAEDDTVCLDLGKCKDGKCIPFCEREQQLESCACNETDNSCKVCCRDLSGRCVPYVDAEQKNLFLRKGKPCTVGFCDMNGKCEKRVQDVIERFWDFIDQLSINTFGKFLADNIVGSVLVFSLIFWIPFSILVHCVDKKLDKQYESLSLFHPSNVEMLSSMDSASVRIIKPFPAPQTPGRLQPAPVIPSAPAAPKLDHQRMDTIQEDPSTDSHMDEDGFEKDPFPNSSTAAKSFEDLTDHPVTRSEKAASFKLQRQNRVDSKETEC
V-ATPase pH: yeast V-ATPase proton transport regulation by pHLuorin | S. cerevisiae, pHLuorin cytosolic pH fluorescence | response, % at 10 µM | hit rate 0.37% among 350,000; in the data active = response mostly above about 7.3%, no sharp cut-off; inactive = mostly below about 5.4%; note: actives read high
ADAM10 inh: inhibits human ADAM10. hit rate 0.62% among 370,000. O14672. recombinant ADAM10, EDANS/DABCYL FRET peptide cleavage, 3 h. inhibition, % at 7 µM;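 active = inhibition above a per-campaign cutoff equal to the mean of compounds falling between control-based bounds plus 3 SD, cut at about 20% in these data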;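 note: 0% = DMSO wells while the 100% control is not disclosed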
Hep lipid drop: modulators of hepatic lipid droplet formation; AML12 mouse hepatocytes, oleate lipid droplets, BODIPY imaging; hit rate 0.4% among 240,000; inhibition, % at 6.5 µM;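 active = lipid droplet intensity inhibited by at least 50%, with more than 500 cells counted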
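Assay system: AML12 hepatocytes (mouse) / Also added: 100 µM oleic acid challenge / Times: overnight treatment with compound plus oleate / Detection: high-content imaging of BODIPY-stained droplets and DAPI nuclei / Evaluation: % inhibition of lipid droplet signal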
aDG glyco up: alpha-DG glycosylation activation; Pro5-aDG cells, alpha-DG glycosylation AlphaScreen (IIH6); 0% Pro5, 100% B10-LARGE cell signal; activation, % at 10 µM; hit rate 0.22% among 360,000; AID 624168;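 active = activation of at least 8% versus controls, or a plate z-score of at least 8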;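 note: Pro5 are CHO cells carrying HIG-tagged alpha-DG that lacks glycosylation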
MPTP block: permeability transition pore inhibition | isolated mouse mitochondria, Ca2+ swelling absorbance, 30 min | inhibition, % at 10 µM | hit rate 1.4% among 360,000 | AID 602449;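 active = inhibition of 50% or more, scaled per plate between neutral and stimulator controls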;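 note: 0% = DMSO wells given calcium and 100% = 1 mM EGTA wells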
ADAM10 confirm: confirmation of inhibitors of human ADAM10. shares compounds with ADAM10 inh. ADAM10 QFRET peptide cleavage, EDANS fluorescence. inhibition, % at 6.95 µM. hit rate 1% among 2,100. AID 743208;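 active = inhibition above about 20% chosen separately for each screening run, limit read from the data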;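 note: 0% = DMSO wells and 100% = marimastat wells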
ADAM17 ctr: inhibits human ADAM17 in ADAM10 exosite counter-screen. shares compounds with ADAM10 inh. ADAM17 QFRET peptide cleavage, EDANS fluorescence. inhibition, % at 6.95 µM. hit rate 0.5% among 2,100. AID 743214;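 active = mean triplicate inhibition above the solvent-only control wells' mean plus 3 SD, cut at about 12% in these data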;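 note: 0% = DMSO wells and 100% = marimastat wells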
* hit, by the source's call. A selection: hits, their analogues and other compounds. The true share with any hit is near 3.1%.

Screening CCC(C(=O)Oc1c(C(C)C)cccc1C(C)C)c1ccccc1 (stereo unspecified) returned ADAM17 inh 5, V-ATPase pH 1, ADAM10 inh 79*, aDG glyco up 0, MPTP block -3, ADAM10 confirm -1 and ADAM17 ctr 0.
Cc1ccc(NC(=O)CCC(=O)c2ccc(F)cc2)cc1Cl was read as ADAM17 inh -2, V-ATPase pH -5, ADAM10 inh 5, aDG glyco up 0 and MPTP block -2.
COc1ccc(S(=O)(=O)NC(C)C(=O)Nc2cccc(C(C)=O)c2)cc1 (stereo unspecified) was read as ADAM17 inh 6, V-ATPase pH 1, ADAM10 inh 31*, Hep lipid drop -3, aDG glyco up 0, MPTP block -4, ADAM10 confirm 0 and ADAM17 ctr 1.
Screening O=C(/C=C/c1ccccc1)NC(NC(=S)Nc1cccc(O)c1)C(Cl)(Cl)Cl (stereo unspecified) returned ADAM17 inh 6, V-ATPase pH 3, ADAM10 inh 21*, Hep lipid drop 4, aDG glyco up 0, MPTP block 25, ADAM10 confirm 8 and ADAM17 ctr 2.
For CCOC(=O)c1sc(NC(C)=O)cc1C the results were ADAM17 inh -1, V-ATPase pH -1, ADAM10 inh -4, Hep lipid drop 22, aDG glyco up 0 and MPTP block 0.
COc1ccccc1NC(=O)C1=C(C)Nc2nc(-c3ccccc3)nn2C1c1ccccn1 (stereo unspecified) was read as ADAM17 inh 2, V-ATPase pH -1, ADAM10 inh 67*, Hep lipid drop 20, aDG glyco up 0, MPTP block 0, ADAM10 confirm 1 and ADAM17 ctr 0.
For CC(NCc1ccco1)C(=O)N1CCCN(C)CC1 (stereo unspecified) the results were ADAM17 inh 1 and ADAM10 inh 2.
Screening N#C/C(=C(/O)COC(=O)c1ccc(O)cc1)c1nc2ccccc2[nH]1 returned ADAM17 inh -3, V-ATPase pH 2, ADAM10 inh 0, Hep lipid drop -8, aDG glyco up 0 and MPTP block 3.
Screening Cc1ccc(Cl)cc1N1CCN(C(=O)c2ccc(CS(=O)Cc3ccc(Cl)cc3)o2)CC1 (stereo unspecified) returned ADAM17 inh 3, V-ATPase pH 4, ADAM10 inh 23*, Hep lipid drop 0, aDG glyco up 0, MPTP block 0, ADAM10 confirm 3 and ADAM17 ctr 2.
For FC(F)(F)c1cccc(Cn2ccc3ccc(-c4ccc5ccn(Cc6cccc(C(F)(F)F)c6)c5c4)cc32)c1 the results were ADAM17 inh -6 and ADAM10 inh -21.
`COC(=O)[C@]12C[C@H](CC(=O)NCc3cccc(C(F)(F)F)c3)C(=O)N(Cc3cccc4ccccc34)C1=C[C@H](C(C)C)O[C@@H]2C1CC1` gave ADAM17 inh 3, ADAM10 inh 25*, ADAM10 confirm 10 and ADAM17 ctr 3.
C=CCN(C)C(C#Cc1ccccc1)Cc1ccccc1 (stereo unspecified) was read as ADAM17 inh 1 and ADAM10 inh -1.
COc1ccc(-c2noc(C3CCCN(C(=O)Nc4cccc(C)c4)C3)n2)cc1 (stereo unspecified) was read as ADAM17 inh 4 and ADAM10 inh 1.
Screening Cc1ccc(S(=O)(=O)Nc2ccc(NC(=O)Nc3ccc(F)cc3F)cc2)cc1 returned ADAM17 inh 8, V-ATPase pH 1, ADAM10 inh 20*, Hep lipid drop 14, aDG glyco up 0, MPTP block 42, ADAM10 confirm 4 and ADAM17 ctr 1.
NS(=O)(=O)c1ccc(CCNC(=O)c2cc(-c3cc(Cl)ccc3O)n[nH]2)cc1 was read as ADAM17 inh 2, V-ATPase pH 1, ADAM10 inh 23*, Hep lipid drop 7, aDG glyco up 0, MPTP block 7, ADAM10 confirm 2 and ADAM17 ctr 2.

Source: PubChem (several laboratories)
